The record followed here is ChEMBL document CHEMBL2069233, “New hypotheses for the binding mode of 4- and 7-substituted indazoles in the active site of neuronal nitric oxide synthase” (Bioorg Med Chem, 2012).

By IC50 is commonly meant the concentration that gives 50% inhibition. A word on the inhibition: it is the share of the control response that was lost under treatment.

Assay [1] addresses Nitric oxide synthase 1 (Rattus norvegicus, UniProt P29476). Description: Inhibition of nNOS in rat cerebellum homogenates assessed as reduction in conversion of L-[3H]arginine to L-[3H]citrulline. The class given is tissue-based. The essentials: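 Rat cerebellum homogenate as nNOS source; L-[3H]arginine to L-[3H]citrulline conversion with 1 mM CaCl2, 200 μM β-NADPH, 0.88 μM L-arginine plus 0.12 μM L-[3H]arginine, 15 min at 37 °C. Compounds in DMSO 0.4%, tested at 0.01, 0.1, 1, 10 and 100 μM. IC50 taken from inhibition curves, mean ± sem over 3–7 experiments.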

Assay [2] addresses Nitric oxide synthase 1 (Rattus norvegicus) (UniProt P29476). Description: Inhibition of nNOS in rat cerebellum homogenates assessed as reduction in conversion of L-[3H]arginine to L-[3H]citrulline at 100 uM. The assay is classed as tissue-based.

The structures appear in SMILES notation.

Nitric oxide synthase 1, sequence (P29476 whole entry): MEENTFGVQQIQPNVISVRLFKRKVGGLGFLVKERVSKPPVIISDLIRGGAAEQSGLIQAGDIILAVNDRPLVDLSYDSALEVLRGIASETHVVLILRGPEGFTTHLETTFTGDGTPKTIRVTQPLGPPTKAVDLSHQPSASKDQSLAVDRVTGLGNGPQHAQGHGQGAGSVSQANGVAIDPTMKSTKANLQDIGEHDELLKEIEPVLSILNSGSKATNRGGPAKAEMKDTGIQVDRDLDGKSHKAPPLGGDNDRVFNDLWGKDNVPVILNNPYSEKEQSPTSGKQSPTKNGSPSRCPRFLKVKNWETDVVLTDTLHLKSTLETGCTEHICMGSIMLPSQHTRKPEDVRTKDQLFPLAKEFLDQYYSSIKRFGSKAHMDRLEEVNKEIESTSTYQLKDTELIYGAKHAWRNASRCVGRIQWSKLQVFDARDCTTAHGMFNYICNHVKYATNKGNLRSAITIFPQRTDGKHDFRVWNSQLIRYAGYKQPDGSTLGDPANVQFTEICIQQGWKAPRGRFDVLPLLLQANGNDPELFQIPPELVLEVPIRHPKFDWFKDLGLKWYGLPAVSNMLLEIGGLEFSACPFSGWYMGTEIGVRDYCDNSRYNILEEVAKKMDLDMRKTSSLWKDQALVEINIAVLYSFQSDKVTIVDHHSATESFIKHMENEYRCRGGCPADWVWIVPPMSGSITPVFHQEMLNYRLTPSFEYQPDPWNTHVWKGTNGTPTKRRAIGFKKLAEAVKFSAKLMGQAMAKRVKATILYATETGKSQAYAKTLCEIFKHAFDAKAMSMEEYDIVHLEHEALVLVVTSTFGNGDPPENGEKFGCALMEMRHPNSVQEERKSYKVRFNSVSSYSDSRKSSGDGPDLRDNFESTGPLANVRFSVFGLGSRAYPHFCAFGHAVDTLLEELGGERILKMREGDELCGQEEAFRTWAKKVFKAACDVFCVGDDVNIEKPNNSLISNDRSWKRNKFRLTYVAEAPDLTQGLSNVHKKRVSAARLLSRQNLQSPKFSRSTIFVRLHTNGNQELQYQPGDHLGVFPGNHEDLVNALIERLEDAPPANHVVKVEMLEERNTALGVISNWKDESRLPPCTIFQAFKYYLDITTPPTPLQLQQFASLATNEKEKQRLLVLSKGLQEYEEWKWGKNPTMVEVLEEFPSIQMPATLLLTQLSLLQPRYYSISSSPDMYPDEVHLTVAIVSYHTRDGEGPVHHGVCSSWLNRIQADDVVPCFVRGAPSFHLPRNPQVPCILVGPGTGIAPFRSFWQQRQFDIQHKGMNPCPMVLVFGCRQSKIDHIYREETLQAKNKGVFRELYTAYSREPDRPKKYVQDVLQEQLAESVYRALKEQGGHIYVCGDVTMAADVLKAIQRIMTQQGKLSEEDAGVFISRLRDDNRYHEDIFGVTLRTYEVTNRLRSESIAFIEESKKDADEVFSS
Nitric oxide synthase 1 (Rattus norvegicus), sequence (P29476 whole entry): as above

Regarding `Cn1ncc2c([N+](=O)[O-])cccc21`, the IC50 in assay [1] is 10.6 µM. Also, the inhibition in assay [2] came out at 86%.
In the case of `CCn1cc2c(Br)cccc2n1`, the IC50 in assay [1] is over 100 µM. Moreover, the inhibition in assay [2] turned out to be 0%.
For `N#Cc1cccc2[nH]ncc12` the same measures were 42.5 µM and 63%.
The like results for `CCn1ncc2c([N+](=O)[O-])cccc21` were, in that order, 51.7 µM and 67%.
For `Cn1ncc2c(Br)cccc21` the same measures were 28.2 µM and 75%.
Take `Cn1cc2c(Br)cccc2n1`: in assay [1], the IC50 is over 100 µM. For the same compound, in assay [2], the inhibition came to 19%.
The like results for `CCn1ncc2c(Br)cccc21` were, in that order, 72.5 µM and 61%.
Turning to `CCn1cc2c([N+](=O)[O-])cccc2n1`, in assay [1], the IC50 is over 100 µM. In addition, the inhibition in assay [2] was 34%.
`Cn1cc2c([N+](=O)[O-])cccc2n1`: the IC50 in assay [1] is over 100 µM. For the same compound, the inhibition in assay [2] is 34%.
